Our source for the Activity values is ChEMBL document CHEMBL1158700, “Phenolic constituents of the rhizomes of the Thai medicinal plant Belamcanda chinensis with proliferative activity for two breast cancer cell lines” (2005).

Holding throughout (assay type): functional
The subject of test [1] is MCF7. The test is described as follows: Estrogenic activity in human MCF7 cells assessed as drug level causing stimulation of cell proliferation equivalent to 10 pM estradiol by alamar blue assay. The procedure, abridged:
(§1)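 MCF-7 cells were maintained in MEM with 6 ng/mL insulin, pyruvate, NEAA, glutamine and 10% FBS. For the assay, 1 × 10^4 cells/well went into phenol red-free RPMI with 5% DCC-treated FBS. Compounds were given in DMSO (control 1% DMSO) at 10 nM–100 µM for 96 h at 37 °C. Estradiol dilutions served as reference. Read-out: Alamar Blue, 3 h, fluorescence ex 530/em 590 nm. Values came from linear regression, ≥5 concentrations, quadruplicate.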
Background: Alamar Blue is a resazurin reagent that responds to reducing activity.

The test system of test [2] is MCF7. Description: Estrogenic activity in human MCF7 cells assessed as drug level causing stimulation of cell proliferation equivalent to 100 pM estradiol by alamar blue assay. The procedure, abridged:
as §1

The subject of test [3] is T47D. Description: Estrogenic activity in human T47D cells assessed as drug level causing stimulation of cell proliferation equivalent to 10 pM estradiol by alamar blue assay. The procedure, abridged: (§2)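 T47D cells were grown in RPMI-1640 with pyruvate, NEAA, glutamine and 10% FBS, then plated at 1 × 10^4 cells/well in phenol red-free RPMI with 5% DCC-treated FBS. Compounds were added in DMSO (1% DMSO control) and incubated 96 h at 37 °C, 5% CO2, alongside serial estradiol. Alamar Blue was read after 3 h (ex 530/em 590 nm). Values came from linear regression over ≥5 concentrations, quadruplicate.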

For test [4], the system named is T47D. Description: Estrogenic activity in human T47D cells assessed as drug level causing stimulation of cell proliferation equivalent to 100 pM estradiol by alamar blue assay. The gist of the method:
as §2

`O=C(Cc1cc(O)cc(O)c1)c1ccc(O)cc1` [BELAMPHENONE]: the Activity with MCF7 [1] was found to be 0.8 µM; in the test on MCF7 [2] it was 12.8 µM; with T47D [3] it was 0.09 µM; with T47D [4], 37.1 µM.
For the compound `O=c1c(-c2ccc(O)cc2)coc2cc(O)cc(O)c12` [GENISTEIN], the Activity in the test with MCF7 [1] came to 0.003 µM; in the test with MCF7 [2], 0.013 µM; in the test on T47D [3] it was 0.001 µM; in the test with T47D [4] it was 0.009 µM.
As for `O=C(c1ccc(O)cc1)c1c(O)cc(O)cc1O` [IRIFLOPHENONE], the figures for the Activity with MCF7 [1], in the test with MCF7 [2] and in the test with T47D [3] were 0.7 µM, 6.8 µM and 4.9 µM, respectively.
On to `COc1c(O)cc2occ(-c3ccc(O)c(O)c3)c(=O)c2c1O` [IRILIN D], for which the figures for the Activity in the test with MCF7 [1] and in the test on MCF7 [2] were 5.6 µM and 12.7 µM, respectively.
For the compound `COc1cc(-c2coc3cc4c(c(OC)c3c2=O)OCO4)cc(OC)c1OC` [IRISFLORENTIN], in the test with MCF7 [1], the Activity worked out at 50.3 µM.
Take `COc1ccc(-c2coc3cc(O[C@@H]4O[C@H](CO)[C@@H](O)[C@H](O)[C@H]4O)c(OC)c(O)c3c2=O)cc1O` [IRISTECTORIN A]: the Activity in the test on MCF7 [1] came out at 26.1 µM.
For `COc1cc(-c2coc3cc(O[C@@H]4O[C@H](CO)[C@@H](O)[C@H](O)[C@H]4O)c(OC)c(O)c3c2=O)ccc1O` [IRISTECTORIN B], in the test with MCF7 [1], the Activity turned out to be 77.3 µM.
For `Oc1ccc(/C=C/c2cc(O)cc(O)c2)cc1` [RESVERATROL], the Activity with MCF7 [1] amounted to 1.6 µM; in the test with T47D [3], 0.03 µM.
Regarding `COc1c(O[C@@H]2O[C@H](CO)[C@@H](O)[C@H](O)[C@H]2O)cc2occ(-c3ccc(O)cc3)c(=O)c2c1O` [TECTORIDIN], the Activity in the test on MCF7 [1] is 0.02 µM; in the test with MCF7 [2], 0.08 µM; with T47D [3], 0.2 µM.
`COc1c(O)cc2occ(-c3ccc(O)cc3)c(=O)c2c1O` [TECTORIGENIN]: the Activity in the test with MCF7 [1] is 0.3 µM; in the test on MCF7 [2] it was 1 µM; with T47D [3], 0.04 µM; in the test on T47D [4], 0.5 µM.
